Experimental data: ChEMBL document CHEMBL1139358, “Potent and orally bioavailable CCR4 antagonists: Synthesis and structure-activity relationship study of 2-aminoquinazolines” (Bioorg Med Chem, 2009)

Assays:
[1] = target: T1, C-C chemokine receptor type 4 (Homo sapiens, UniProt P51679); experiment: Antagonist activity at human CCR4 receptor expressed in mouse B300-19 cells assessed as CCL22-induced [35S]GTPgammaS binding; format: functional, cell-based
T1 sequence (P51679 whole entry): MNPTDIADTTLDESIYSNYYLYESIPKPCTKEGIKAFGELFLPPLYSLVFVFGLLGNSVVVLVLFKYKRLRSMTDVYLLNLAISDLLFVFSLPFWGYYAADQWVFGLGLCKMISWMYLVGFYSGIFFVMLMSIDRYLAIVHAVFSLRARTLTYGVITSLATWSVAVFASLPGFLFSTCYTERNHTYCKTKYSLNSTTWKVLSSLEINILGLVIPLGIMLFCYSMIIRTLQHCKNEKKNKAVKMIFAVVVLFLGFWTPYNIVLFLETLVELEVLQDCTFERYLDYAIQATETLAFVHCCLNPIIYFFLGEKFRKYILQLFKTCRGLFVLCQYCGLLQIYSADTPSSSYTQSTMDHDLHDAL
Outline: (§1)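 B300-19 pre-B cell membranes stably expressing human CCR4 (1 µg protein/well), incubated 1.5 h at 25 °C with 150 pM [35S]GTPγS, 2 µM GDP, 3 nM MDC (CCL22), WGA SPA beads, in HEPES-NaOH pH 7.05, NaCl, MgCl2, BSA buffer. Scintillation counting. Percent inhibition from no-compound and no-CCL22 control wells. Duplicate wells, four test concentrations.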

[2] = Cmax in BALB/c mouse at 30 mg/kg, po administered as single dose; format: ADME, organism-based; design: dose 30 mg/kg, route oral; details: in vivo
[3] = Tmax in BALB/c mouse at 30 mg/kg, po administered as single dose; format: ADME, organism-based; design: dose 30 mg/kg, route oral; details: in vivo
[4] = Tmax in BALB/c mouse at 100 mg/kg, po administered as single dose; format: ADME, organism-based; design: dose 100 mg/kg, route oral; details: in vivo
[5] = Cmax in BALB/c mouse at 100 mg/kg, po administered as single dose; format: ADME, organism-based; design: dose 100 mg/kg, route oral; details: in vivo
Mus musculus [6] = experiment: Antiinflammatory activity against oxazolone-induced contact hypersensitivity in BALB/c mouse model of acute dermatitis assessed as inhibition of ear swelling at 10 mg/kg, po qd; format: functional
Outline: (§2)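 Female BALB/c mice, 7 weeks, n = 5, sensitized with 3% oxazolone in ethanol on the shaved abdomen. Challenged on day 6 with 1% oxazolone on the right ear. Ear thickness gauged 20 h after challenge. Twice-daily dosing was given 30 min before and 8 h after challenge. Single doses were given after challenge only (8 h or 12 h). Percent inhibition of swelling calculated against control and vehicle groups.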

Mus musculus [7] = experiment: Antiinflammatory activity against oxazolone-induced contact hypersensitivity in BALB/c mouse model of acute dermatitis assessed as inhibition of ear swelling at 100 mg/kg, po qd; format: functional; outline: as §2
Mus musculus [8] = experiment: Antiinflammatory activity against oxazolone-induced contact hypersensitivity in BALB/c mouse model of acute dermatitis assessed as inhibition of ear swelling at 30 mg/kg, po qd; format: functional; outline: as §2
Mus musculus [9] = experiment: AUC (0 to 24 hrs) in BALB/c mouse at 30 mg/kg, po administered as single dose; format: ADME, organism-based, Plasma; design: time < 24 hr, dose 30 mg/kg, route oral; details: in vivo
Mus musculus [10] = experiment: Antiinflammatory activity against oxazolone-induced contact hypersensitivity in BALB/c mouse model of acute dermatitis assessed as inhibition of ear swelling at 30 mg/kg, sc qd; format: functional; details: route subcutaneous; outline: as §2
Mus musculus [11] = experiment: AUC (0 to 24 hrs) in BALB/c mouse at 100 mg/kg, po administered as single dose; format: ADME, organism-based, Plasma; design: time < 24 hr, dose 100 mg/kg, route oral; details: in vivo
[12] = target: T2, C-C chemokine receptor type 4 (Mus musculus) (UniProt P51680); experiment: Antagonist activity at mouse CCR4 receptor expressed in mouse B300-19 cells assessed as CCL22-induced chemotaxis at 1 uM; format: functional, cell-based
T2 sequence (whole entry): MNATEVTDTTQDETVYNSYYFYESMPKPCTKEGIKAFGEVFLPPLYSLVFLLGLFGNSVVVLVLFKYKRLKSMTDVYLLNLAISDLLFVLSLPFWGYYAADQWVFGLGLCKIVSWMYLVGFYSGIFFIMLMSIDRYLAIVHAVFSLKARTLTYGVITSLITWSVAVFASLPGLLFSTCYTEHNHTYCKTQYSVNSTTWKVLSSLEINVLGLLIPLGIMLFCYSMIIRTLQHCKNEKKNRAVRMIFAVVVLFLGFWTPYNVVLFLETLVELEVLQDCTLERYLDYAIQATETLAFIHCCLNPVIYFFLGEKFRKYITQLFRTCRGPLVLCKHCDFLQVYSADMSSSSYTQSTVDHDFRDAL
Outline: (§3)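 Stable CCR4 transfectants of B300-19 cells (human or mouse receptor) at 5 × 10^6 cells/mL in RPMI 1640 with 0.1% BSA, pretreated with test compound. Cells placed above 5-µm polycarbonate filters, with 3 nM human (human CCR4 cells) or 1 nM mouse (mouse CCR4 cells) CCL22 below. Migration for 3 h at 37 °C, 5% CO2. Migrated cells quantified by ATP bioluminescence. Triplicates, four concentrations.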

[13] = target: T3, C-C chemokine receptor type 4 (Homo sapiens) (UniProt P51679); experiment: Antagonist activity at human CCR4 receptor expressed in mouse B300-19 cells assessed as CCL22-induced [35S]GTPgammaS binding at 1 uM; format: functional, cell-based; outline: as §1
T3 sequence (whole entry): T1 sequence (P51679 whole entry)

Mus musculus [14] = experiment: Antiinflammatory activity against oxazolone-induced contact hypersensitivity in BALB/c mouse model of acute dermatitis assessed as inhibition of ear swelling at 30 mg/kg, sc bid; format: functional; details: route subcutaneous; outline: as §2
Mus musculus [15] = experiment: Antiinflammatory activity against oxazolone-induced contact hypersensitivity in BALB/c mouse model of acute dermatitis assessed as inhibition of ear swelling at 30 mg/kg, po bid; format: functional; outline: as §2
[16] = Antagonist activity at human CCR4 receptor expressed in mouse B300-19 cells assessed as CCL22-induced chemotaxis
[17] = Antagonist activity at mouse CCR4 receptor expressed in mouse B300-19 cells assessed as CCL22-induced chemotaxis
[18] = target: T3, C-C chemokine receptor type 4 (Homo sapiens); experiment: Antagonist activity at human CCR4 receptor expressed in mouse B300-19 cells assessed as CCL22-induced chemotaxis at 1 uM; format: functional, cell-based; outline: as §3
Mus musculus [19] = experiment: Antiinflammatory activity against oxazolone-induced contact hypersensitivity in BALB/c mouse model of acute dermatitis assessed as inhibition of ear swelling at 100 mg/kg, po bid; format: functional; outline: as §2

COc1cc2nc(N3CCC(N4CCCC(O)C4)CC3)nc(Nc3ccc(Cl)cc3)c2cc1OC (stereo not given)
IC50 [1]: 0.048 µM

COc1cc2nc(N3CCC(N4CCCC(CO)C4)CC3)nc(Nc3ccc(Cl)cc3)c2cc1OC (stereo not given)
Cmax [2]: 139 ng/mL
Tmax [3]: 2 h
Tmax [4]: 2 h
Cmax [5]: 262 ng/mL
inhibition in vivo at 10 mg/kg (Mus musculus [6]): 13%
inhibition in vivo at 100 mg/kg (Mus musculus [7]): 39%
IC50 [1]: 0.019 µM
inhibition in vivo at 30 mg/kg (Mus musculus [8]): 17%
AUC (Mus musculus [9]): 1010 ng·h/mL
inhibition in vivo at 30 mg/kg (Mus musculus [10]): 44%
AUC (Mus musculus [11]): 1750 ng·h/mL

COc1cc2nc(N3CCC(N4CCOC(CO)C4)CC3)nc(Nc3ccc(Cl)cc3)c2cc1OC (stereo not given)
inhibition [12]: 50%
IC50 [1]: 0.1 µM

COc1cc2nc(N3CCC(N4CCCC(CO)C4)CC3)nc(NC3CCOCC3)c2cc1OC (stereo not given)
inhibition [13]: 4%

COc1cc2nc(N3CCC(N4CCCC(CO)C4)CC3)nc(N(C)CCc3ccc(Cl)cc3)c2cc1OC (stereo not given)
inhibition [13]: 23%

COc1cc2nc(N3CCC(N4CCCC(CO)C4)CC3)nc(C(O)c3ccc(Cl)cc3)c2cc1OC (stereo not given)
inhibition [13]: 7%

COc1cc2nc(N3CCC(N4CCCC(CO)C4)CC3)nc(N3CCc4cc(Cl)ccc43)c2cc1OC (stereo not given)
inhibition [13]: 40%

COc1cc2nc(N3CCC(N4CCCC4)CC3)nc(Nc3ccc(Cl)cc3)c2cc1OC
inhibition in vivo at 30 mg/kg (Mus musculus [14]): 43%
inhibition in vivo at 30 mg/kg (Mus musculus [15]): 2%
IC50 [16]: 0.11 µM
IC50 [17]: 0.13 µM

COc1cc2nc(N3CCC(N4CCCC(CO)C4)CC3)nc(NCCCc3ccc(Cl)cc3)c2cc1OC (stereo not given)
IC50 [1]: 0.18 µM

COc1cc2nc(N3CCC(N4CCCC(CO)C4)CC3)nc(NS(=O)(=O)c3ccc(Cl)cc3)c2cc1OC (stereo not given)
inhibition [13]: 5%

COc1cc2nc(N3CCC(N4CCCC(CO)C4)CC3)nc(-c3ccc(Cl)cc3)c2cc1OC (stereo not given)
IC50 [1]: > 1 µM

COc1cc2nc(N3CCC(N4CCCC(CO)C4)CC3)nc(NC3CCS(=O)(=O)CC3)c2cc1OC (stereo not given)
inhibition [13]: 0%

COc1cc2nc(N3CCC(N4CCCC(CO)C4)CC3)nc(NCCc3ccc(Cl)cc3)c2cc1OC (stereo not given)
inhibition [18]: 43%
IC50 [1]: 0.061 µM

COc1cc2nc(N3CCC(N4CCCC(OC)C4)CC3)nc(Nc3ccc(Cl)cc3)c2cc1OC (stereo not given)
IC50 [1]: 0.1 µM

COc1cc2nc(N3CCC(N4CCCCC4)CC3)nc(NC3CCCCCC3)c2cc1OC
inhibition in vivo at 30 mg/kg (Mus musculus [15]): 2%

COc1cc2nc(N3CCC(N4CCCC(CO)C4)CC3)nc(NC(=O)c3ccc(Cl)cc3)c2cc1OC (stereo not given)
inhibition [13]: 11%

COc1cc2nc(N3CCC(N4CCCC(CO)C4)CC3)nc(C(=O)c3ccc(Cl)cc3)c2cc1OC (stereo not given)
inhibition [13]: 42%

COc1cc2nc(N3CCC(N4CCCC4)CC3)nc(NC3CCCCCC3)c2cc1OC
IC50 [16]: 0.2 µM
inhibition in vivo at 100 mg/kg (Mus musculus [19]): 8%
IC50 [17]: 0.13 µM
inhibition in vivo at 30 mg/kg (Mus musculus [10]): 39%

COCC1CCCN(C2CCN(c3nc(Nc4ccc(Cl)cc4)c4cc(OC)c(OC)cc4n3)CC2)C1 (stereo not given)
IC50 [1]: 0.052 µM

COc1cc2nc(N3CCC(N4CCCC(CO)C4)CC3)nc(NC3CCCCCC3)c2cc1OC (stereo not given)
inhibition in vivo at 30 mg/kg (Mus musculus [15]): 11%
IC50 [1]: 0.03 µM

COc1cc2nc(N3CCC(N4CCCC(CO)C4)CC3)nc(NCc3ccc(Cl)cc3)c2cc1OC (stereo not given)
IC50 [1]: 0.087 µM
